Test results from ChEMBL document CHEMBL4330169, “Bioactive Diterpenoids from the Stems of Euphorbia royleana” (J Nat Prod, 2019).

test system: BV-2; experiment: Anti-inflammatory activity in mouse BV2 cells assessed as reduction in LPS-induced nitric oxide production by Griess assay; format: functional, cell-based
Summary of the method: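 NO release from LPS-stimulated BV-2 cells was measured by the Griess reaction, and IC50 values were derived. SMT (2-methyl-2-thiopseudourea, sulfate) served as the positive control. Data come from three experiments. The procedure otherwise follows a previously published method.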

Row | IC50 [µM] | SMILES
1 | 12 | CC(=O)O[C@H]1CCC(C)(C)[C@H]2CCC3=CC4=C(C)C(=O)O[C@@H]4C[C@H]3[C@]12C
2 | 14.5 | C/C=C(/C)C(=O)O[C@H]1C(C)=C[C@]23C(=O)[C@@H](C=C(C)[C@@H](O)[C@]12O)[C@H]1[C@@H](C[C@H]3C)[C@@]1(C)COC(=O)c1ccccc1
3 | > 50 | CC1=C2[C@@H](O)C3=C(C[C@H]2OC1=O)[C@@]1(C)[C@H](CC3)C(C)(C)CC[C@@H]1O
4 | > 50 | C[C@H]1C(=O)CC[C@]2(C)[C@@H]1CC[C@@]13CC[C@@H](C[C@H]12)[C@](O)(CO)C3
5 | > 50 | C=C1C[C@@]23CC[C@@H]4C(C)(C)[C@H](O)CC[C@@]4(C)[C@@H]2C[C@@H]1[C@@H](O)C3=O
6 | > 50 | CC1=C2C=C3CC[C@@H]4[C@@](C)(CO)CC[C@H](O)[C@@]4(C)[C@@H]3C[C@H]2OC1=O
7 | > 50 | CO[C@H]1[C@H]2[C@@H]([C@@H](OC(C)=O)[C@@H](C)C(=O)[C@@]34C[C@H](C)[C@H](OC(C)=O)[C@]3(/C=C(\C)[C@H]1O)O4)C2(C)C
8 | > 50 | C=C[C@]1(C)C=C2CC[C@H]3[C@](C)(C=O)[C@@H](O)CC[C@]3(C)[C@H]2CC1 [SANDARACOPIMARADIENOLAL]
9 | 38.4 | CC1=C2C=C3CC[C@@H]4C(C)(C)CC[C@H](O)[C@@]4(C)[C@@H]3C[C@@H]2OC1=O
10 | > 50 | C=C[C@@]1(C)C=C2CC[C@@H]3[C@@](C)(O)[C@H](O)CC[C@@]3(C)[C@@H]2C[C@@H]1O
11 | 32.3 | C=C[C@@]1(C)C=C2CC[C@@H]3[C@@](C)(C=O)[C@H](O)CC[C@@]3(C)[C@@H]2C[C@@H]1O
12 | 32.6 | CCC(C)C(=O)OC[C@]1(C)C(=O)CC[C@@]2(C)[C@@H]3CC[C@@H]4C[C@@]3(CC[C@@H]21)C[C@@]4(O)CO (stereo partly specified)
13 | > 50 | C=C1C[C@@]23CC[C@@H]4C(C)(C)C(=O)CC[C@@]4(C)[C@@H]2C[C@@H]1[C@@H](O)C3=O
14 | > 50 | CC(=O)O[C@H]1C2=C(C[C@H]3OC(=O)C(C)=C13)[C@@]1(C)[C@H](CC2)C(C)(C)CC[C@@H]1O
15 | > 50 | CC(=O)OC[C@]1(C)C(=O)CC[C@@]2(C)[C@@H]3C[C@@H]4CC[C@@]3(CC[C@@H]21)C[C@@]4(O)CO
16 | > 50 | C/C=C(/C)C(=O)O[C@@H]1/C(C)=C/[C@@]23O[C@@]2(C[C@H](C)[C@@H]3O)C(=O)[C@H](C)[C@H](OC(C)=O)[C@@H]2[C@H]([C@@H]1OC)C2(C)C
17 | > 50 | C=C1C[C@@]23CC[C@@H]4C(C)(C)[C@@H](O)CC[C@@]4(C)[C@@H]2C[C@@H]1[C@@H](O)C3=O
18 | > 50 | CC(=O)O[C@@H]1[C@@H]2[C@H]([C@H](OC(=O)c3ccccc3)[C@H](OC(C)=O)/C(C)=C/[C@@]34O[C@@]3(C[C@H](C)[C@@H]4OC(C)=O)C(=O)[C@@H]1C)C2(C)C
19 | 3.7 | CSC(=N)N
20 | 19.3 | C/C=C(\C)C(=O)OC[C@]1(C)C(=O)CC[C@@]2(C)[C@@H]3CC[C@@H]4C[C@@]3(CC[C@@H]21)C[C@@]4(O)CO

Row | SMILES | IC50 [µM]
21 | C/C=C(/C)C(=O)O[C@H]1C(C)=C[C@]23C(=O)[C@@H](C=C(C)[C@@H](O)[C@]12O)[C@H]1[C@@H](C[C@H]3C)[C@@]1(C)COC(=O)/C(C)=C/C | 28.6
